From publication PMC8200842 (The Journal of General Physiology, 2021)
“And” between values parts separate entries of the source, which are not always exact repeats. Equal values may be shown once. Read-outs that look alike come from different tables or passages of the source. Marks after values point to notes of the source that are not given here.

Assays:
Format in all cases: binding
MelBSt = MelBSt (Salmonella typhimurium, UniProt P30878); conditions: for ΔΔH: from 15°C to 30°C
D55C MelBSt mutant = D55C MelBSt mutant (Salmonella typhimurium, UniProt P30878, D55C); experiment: Thermal denaturation by CD spectroscopy; conditions: D55C MelBSt 10 µM, component at 50 mM in CD buffer, ellipticity at 210 nm
WT MelBSt = WT MelBSt (Salmonella typhimurium, UniProt P30878); experiment: Thermal denaturation by CD spectroscopy; conditions: for 10% unfolding / 50% unfolding (Tm) / 90% unfolding: WT MelBSt 10 µM, component at 50 mM in CD buffer, ellipticity at 210 nm; for denaturation completed faster than in the absence of salt / ΔTm: WT MelBSt; for denaturation completed faster than in the absence of salt: above 60°C, nonspecific salt effect; for ΔTm: difference in Tm compared with apo
Outline: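 Samples sat in a 1-mm cuvette. Ellipticity at 210 nm was recorded from 25–80°C at 1°C intervals, ramping 1°C/min, and expressed as percent unfolded. Tm is the half-maximal ellipticity decrease by curve fitting. Data are SEM; unpaired t test, P<0.05.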

[1] = MelBSt with 50 mM melibiose (MelBSt/Mel binary complex), 15°C
[2] = MelBSt with 50 mM melibiose (MelBSt/Mel binary complex), 20°C
[3] = MelBSt with 50 mM melibiose (MelBSt/Mel binary complex), 25°C
[4] = MelBSt with 50 mM melibiose (MelBSt/Mel binary complex), 30°C
[5] = binding to MelBSt/Mel binary complex
[6] = MelBSt with 100 mM NaCl (MelBSt/Na^+ binary complex), 15°C
[7] = MelBSt with 100 mM NaCl (MelBSt/Na^+ binary complex), 20°C
[8] = MelBSt with 100 mM NaCl (MelBSt/Na^+ binary complex), 25°C
[9] = MelBSt with 100 mM NaCl (MelBSt/Na^+ binary complex), 30°C
[10] = MelBSt with 100 mM NaCl (MelBSt/Na^+ binary complex), 35°C
[11] = apo MelBSt, range over 15°C, 20°C, 25°C and 30°C
[12] = binding to MelBSt/Na^+ binary complex

[Na+] [Na^+]
Entropy change (−TΔS) (MelBSt; [1]): -3.009 ± 0.0621 kcal/mol | Free energy change (ΔG) (MelBSt; [1]): -5.566 ± 0.0478 kcal/mol | Kd (MelBSt; [1]): 60 ± 10 µM | ΔH (MelBSt; [1]): -2.557 ± 0.014 kcal/mol | Entropy change (−TΔS) (MelBSt; [2]): -1.94 ± 0.0072 kcal/mol | Free energy change (ΔG) (MelBSt; [2]): -5.554 ± 0.0406 kcal/mol | Kd (MelBSt; [2]): 70 ± 10 µM | ΔH (MelBSt; [2]): -3.619 ± 0.0359 kcal/mol | Entropy change (−TΔS) (MelBSt; [3]): -0.913 ± 0.0072 kcal/mol | Free energy change (ΔG) (MelBSt; [3]): -5.39 ± 0.196 kcal/mol | Kd (MelBSt; [3]): 120 ± 40 µM | ΔH (MelBSt; [3]): -4.479 ± 0.191 kcal/mol | Free energy change (ΔG) (MelBSt; [4]): -5.485 ± 0.177 kcal/mol | Kd (MelBSt; [4]): 120 ± 30 µM | ΔH (MelBSt; [4]): -5.299 ± 0.124 kcal/mol | difference in apo MelBSt binding affinities between Na^+ and melibiose (MelBSt; apo MelBSt): at least 20 fold | Entropy change (−TΔS) (MelBSt; apo MelBSt (main buffer), 15°C): 4.197 ± 0.311 kcal/mol | Free energy change (ΔG) (MelBSt; apo MelBSt (main buffer), 15°C): -4.345 ± 0.0932 kcal/mol | Kd (MelBSt; apo MelBSt (main buffer), 15°C): 510 ± 80 µM | ΔH (MelBSt; apo MelBSt (main buffer), 15°C): -8.544 kcal/mol and -8.544 ± 0.215 kcal/mol | Entropy change (−TΔS) (MelBSt; apo MelBSt (main buffer), 20°C): 2.404 ± 0.0048 kcal/mol | Free energy change (ΔG) (MelBSt; apo MelBSt (main buffer), 20°C): -4.333 ± 0.117 kcal/mol | Kd (MelBSt; apo MelBSt (main buffer), 20°C): 600 ± 100 µM | ΔH (MelBSt; apo MelBSt (main buffer), 20°C): -6.74 ± 0.103 kcal/mol | Entropy change (−TΔS) (MelBSt; apo MelBSt (main buffer), 25°C): 0.872 ± 0.0741 kcal/mol | Free energy change (ΔG) (MelBSt; apo MelBSt (main buffer), 25°C): -4.412 ± 0.1 kcal/mol | Kd (MelBSt; apo MelBSt (main buffer), 25°C): 590 ± 120 µM | ΔH (MelBSt; apo MelBSt (main buffer), 25°C): -5.284 ± 0.191 kcal/mol | Entropy change (−TΔS) (MelBSt; apo MelBSt (main buffer), 30°C): -0.473 ± 0.387 kcal/mol | Free energy change (ΔG) (MelBSt; apo MelBSt (main buffer), 30°C): -4.302 ± 0.0526 kcal/mol | Kd (MelBSt; apo MelBSt (main buffer), 30°C): 790 ± 70 µM | ΔH (MelBSt; apo MelBSt (main buffer), 30°C): -3.829 kcal/mol and -3.829 ± 0.335 kcal/mol | ΔΔH (MelBSt; apo MelBSt): ~4.78 kcal/mol | −ΔSConf (MelBSt; [5]): 148.74 J/mol·K | −ΔSMix (MelBSt; [5]): 33.00 J/mol·K | −ΔSSolv (MelBSt; [5]): −194.56 J/mol·K | −ΔSSum at °25 C (MelBSt; [5]): −12.82 J/mol·K | −ΔSConf (MelBSt; binding to apo MelBSt): −354.89 J/mol·K | −ΔSMix (MelBSt; binding to apo MelBSt): 33.00 J/mol·K | −ΔSSolv (MelBSt; binding to apo MelBSt): 334.13 J/mol·K | −ΔSSum at °25 C (MelBSt; binding to apo MelBSt): 12.24 J/mol·K | 10% unfolding (D55C MelBSt mutant): 46.35 ± 0.25 °C | 50% unfolding (Tm) (D55C MelBSt mutant): 56.75 ± 0.25 °C | 90% unfolding (D55C MelBSt mutant): 66.51 ± 0.31 °C | 10% unfolding (WT MelBSt): 49.07 ± 0.28 °C | 50% unfolding (Tm) (WT MelBSt): 54.83 ± 0.03 °C | 90% unfolding (WT MelBSt): 60.06 ± 0.29 °C | denaturation completed faster than in the absence of salt (WT MelBSt): 4–5 °C | ΔTm (WT MelBSt): 1.54 (<0.05) °C

[K+] [K^+]
10% unfolding (D55C MelBSt mutant): 46.51 ± 0.71 °C | 50% unfolding (Tm) (D55C MelBSt mutant): 56.15 ± 0.16 °C | 90% unfolding (D55C MelBSt mutant): 65.07 ± 0.06 °C | 10% unfolding (WT MelBSt): 46.06 ± 0.02 °C | 50% unfolding (Tm) (WT MelBSt): 53.34 ± 0.04 °C | 90% unfolding (WT MelBSt): 59.94 ± 0.69 °C | denaturation completed faster than in the absence of salt (WT MelBSt): 4–5 °C | ΔTm (WT MelBSt): 0.05 ^d (>0.05 ^e) °C

OC[C@H]1O[C@H](OCC2O[C@@H](O)[C@H](O)[C@@H](O)[C@@H]2O)[C@H](O)[C@@H](O)[C@H]1O (stereo partly shown) [Mel, melibiose]
Entropy change (−TΔS) (MelBSt; [6]): -2.3 ± 0.16 kcal/mol | Free energy change (ΔG) (MelBSt; [6]): -3.927 ± 0.0072 kcal/mol | Kd (MelBSt; [6]): 1050 ± 10 µM | ΔH (MelBSt; [6]): -1.54 ± 0.103 kcal/mol | Entropy change (−TΔS) (MelBSt; [7]): -1.76 ± 0.237 kcal/mol | Free energy change (ΔG) (MelBSt; [7]): -4.085 ± 0.0956 kcal/mol | Kd (MelBSt; [7]): 950 ± 130 µM | ΔH (MelBSt; [7]): -2.32 ± 0.141 kcal/mol | Entropy change (−TΔS) (MelBSt; [8]): -1.14 ± 0.0621 kcal/mol | Free energy change (ΔG) (MelBSt; [8]): -3.994 ± 0.0072 kcal/mol | Kd (MelBSt; [8]): 1180 ± 10 µM | ΔH (MelBSt; [8]): -2.861 ± 0.055 kcal/mol | Entropy change (−TΔS) (MelBSt; [9]): -0.712 ± 0.0741 kcal/mol | Free energy change (ΔG) (MelBSt; [9]): -3.956 ± 0.017 kcal/mol | Kd (MelBSt; [9]): 1410 ± 40 µM | ΔH (MelBSt; [9]): -3.243 ± 0.0574 kcal/mol | Entropy change (−TΔS) (MelBSt; [10]): -0.261 ± 0.055 kcal/mol | Free energy change (ΔG) (MelBSt; [10]): -3.879 ± 0.0478 kcal/mol | Kd (MelBSt; [10]): 1780 ± 140 µM | ΔH (MelBSt; [10]): -3.623 ± 0.105 kcal/mol | Entropy change (−TΔS) (MelBSt; apo MelBSt (main buffer), 15°C): 3.499 ± 1.03 kcal/mol | Free energy change (ΔG) (MelBSt; apo MelBSt (main buffer), 15°C): -2.694 ± 0.0645 kcal/mol | Kd (MelBSt; apo MelBSt (main buffer), 15°C): 9150 ± 1060 µM | ΔH (MelBSt; apo MelBSt (main buffer), 15°C): -6.193 ± 1.09 kcal/mol | ΔH (MelBSt; apo MelBSt (main buffer), 15°C, listed as melibiose): -6.193 kcal/mol | Entropy change (−TΔS) (MelBSt; apo MelBSt (main buffer), 20°C): 2.849 ± 1.19 kcal/mol | Free energy change (ΔG) (MelBSt; apo MelBSt (main buffer), 20°C): -2.71 ± 0.0621 kcal/mol | Kd (MelBSt; apo MelBSt (main buffer), 20°C): 9590 ± 1010 µM | ΔH (MelBSt; apo MelBSt (main buffer), 20°C): -5.559 ± 1.25 kcal/mol | Entropy change (−TΔS) (MelBSt; apo MelBSt (main buffer), 25°C): 2 ± 1.6 kcal/mol | Free energy change (ΔG) (MelBSt; apo MelBSt (main buffer), 25°C): -2.698 ± 0.139 kcal/mol | Kd (MelBSt; apo MelBSt (main buffer), 25°C): 10800 ± 2490 µM | ΔH (MelBSt; apo MelBSt (main buffer), 25°C): -4.694 ± 1.47 kcal/mol | Entropy change (−TΔS) (MelBSt; apo MelBSt (main buffer), 30°C): 1.34 ± 1.35 kcal/mol | Free energy change (ΔG) (MelBSt; apo MelBSt (main buffer), 30°C): -2.584 ± 0.0526 kcal/mol | Kd (MelBSt; apo MelBSt (main buffer), 30°C): 13800 ± 1180 µM | ΔH (MelBSt; apo MelBSt (main buffer), 30°C): -3.92 ± 1.3 kcal/mol | ΔH (MelBSt; apo MelBSt (main buffer), 30°C, listed as melibiose): -3.92 kcal/mol | ΔΔH (MelBSt; apo MelBSt): ~2.39 kcal/mol | Kd (MelBSt; [11]): 9000 to 13000 µM | binding free energy ΔG (MelBSt; [11]): -2.694 to -2.584 kcal/mol | −ΔSConf (MelBSt; [12]): 59.86 J/mol·K | −ΔSMix (MelBSt; [12]): 33.00 J/mol·K | −ΔSSolv (MelBSt; [12]): −108.78 J/mol·K | −ΔSSum at °25 C (MelBSt; [12]): −15.92 J/mol·K | −ΔSConf (MelBSt; binding to apo MelBSt): −169.20 J/mol·K | −ΔSMix (MelBSt; binding to apo MelBSt): 33.00 J/mol·K | −ΔSSolv (MelBSt; binding to apo MelBSt): 164.61 J/mol·K | −ΔSSum at °25 C (MelBSt; binding to apo MelBSt): 28.41 J/mol·K | ΔCp (MelBSt; binding to apo MelBSt, slope of ΔH versus temperature 15-30°C): 643.01 ± 26.92 J/mol·K | 50% unfolding (Tm) (D55C MelBSt mutant): >80 °C | 10% unfolding (WT MelBSt): 45.95 ± 0.47 °C | 50% unfolding (Tm) (WT MelBSt): 54.07 ± 0.07 °C | 90% unfolding (WT MelBSt): 64.24 ± 0.42 °C | ΔTm (WT MelBSt): 0.78 (<0.05) °C
